Data published in ChEMBL document CHEMBL4732051, “The discovery of potent small molecule activators of human STING” (Eur J Med Chem, 2021).
Calls of active or inactive are those of the source. The rule behind the calls is not given here.

Experiments:
[1] = tested on: Stimulator of interferon genes protein (Homo sapiens), Q86WV6 [R71H,G230A,R293Q]; assay: Activation of human STING HAQ mutant expressed in HEK293T cells assessed as phosphorylation at (Ser366) at 10 uM incubated for 2 hrs and measured by Western blot analysis; type: cell-based; conditions: filed as activator
Procedure, shortened: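 HEK293T clones stably carrying each human STING variant, picked by blasticidin selection and limiting dilution. 5 x 10^5 cells were exposed to compound at 10μM for 2 h, lysed in RIPA with phosphatase and protease inhibitors, and 10 μg protein run on 10% SDS-PAGE. Immunoblots probed for pSTING (Ser366), pIRF3 (Ser396), total STING, IRF3 and actin, detected by ECL.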

[2] = tested on: Stimulator of interferon genes protein (Homo sapiens), Q86WV6 [UNDEFINED MUTATION]; assay: Activation of human STING R232 in A 172 cells assessed as phosphorylation of IRF-3 at (Ser396) at 10 uM incubated for 2 hrs and measured by Western blot analysis; type: cell-based; conditions: filed as activator
Procedure, shortened: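 Tumor cell lines or human primary cells carrying endogenous STING variants; STING KO cells as control. 10µM for 2 h, then lysed in RIPA with phosphatase and protease inhibitors. 10 μg protein on 10% SDS-PAGE, blotted for pSTING (Ser366), pIRF3 (Ser396), STING, IRF3 and actin, ECL detection.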

Cytochrome P450 2D6 = Cytochrome P450 2D6 (Homo sapiens, UniProt P10635); assay: Inhibition of CYP2D6 (unknown origin); type: ADME
[3] = molecular target: T1, Stimulator of interferon genes protein (Homo sapiens, UniProt Q86WV6); assay: Activation of human STING in human PBMC cells assessed as induction of TNFalpha expression at 10 uM measured by qt-PCR analysis; type: cell-based; conditions: filed as activator
Procedure, shortened: (§1)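 2 x 10^5 freshly isolated human PBMC from healthy donors, separated on Histopaque, given a single compound concentration. Harvested early (6 hr) or late (20h). Cytokine mRNA read by qRT-PCR as relative normalized expression (fold) against vehicle-treated cells.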

[4] = molecular target: T1, Stimulator of interferon genes protein; assay: Activation of human STING in human PBMC cells assessed as induction of CXCL10 expression at 10 uM incubated upto 24 hrs and measured by qt-PCR analysis; type: cell-based; conditions: filed as activator, time hrs <=24; procedure, shortened: as §1
[5] = tested on: Stimulator of interferon genes protein (Homo sapiens), Q86WV6 [G230A,R293Q]; assay: Induction of STING AQ mutant (unknown origin) expressed in HEK293T cells assessed as increase in luciferase coupled ISG54-ISRE activity incubated for 18 hrs luciferase reporter gene assay; type: cell-based; conditions: filed as activator
Sequence of Stimulator of interferon genes protein (Homo sapiens), Q86WV6 [G230A,R293Q] (Q86WV6 whole entry G230A/R293Q): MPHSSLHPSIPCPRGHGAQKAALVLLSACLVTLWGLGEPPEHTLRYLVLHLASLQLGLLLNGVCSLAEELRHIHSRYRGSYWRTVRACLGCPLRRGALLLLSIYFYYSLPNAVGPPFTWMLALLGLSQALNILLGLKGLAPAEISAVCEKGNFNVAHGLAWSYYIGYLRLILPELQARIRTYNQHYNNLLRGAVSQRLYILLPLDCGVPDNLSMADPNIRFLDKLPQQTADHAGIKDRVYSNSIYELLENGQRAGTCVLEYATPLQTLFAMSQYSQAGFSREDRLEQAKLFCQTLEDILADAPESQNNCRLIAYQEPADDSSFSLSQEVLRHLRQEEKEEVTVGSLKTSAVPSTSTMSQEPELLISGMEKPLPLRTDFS

T1 sequence (Q86WV6 whole entry): as the sequence (Q86WV6 whole entry G230A/R293Q) above, with A230G, Q293R counted along it
Sequence of Stimulator of interferon genes protein (Homo sapiens), Q86WV6 [UNDEFINED MUTATION] (Q86WV6 whole entry, looked up, change not shown): as the sequence (Q86WV6 whole entry G230A/R293Q) above, with A230G, Q293R counted along it
Sequence of Cytochrome P450 2D6 (P10635 whole entry): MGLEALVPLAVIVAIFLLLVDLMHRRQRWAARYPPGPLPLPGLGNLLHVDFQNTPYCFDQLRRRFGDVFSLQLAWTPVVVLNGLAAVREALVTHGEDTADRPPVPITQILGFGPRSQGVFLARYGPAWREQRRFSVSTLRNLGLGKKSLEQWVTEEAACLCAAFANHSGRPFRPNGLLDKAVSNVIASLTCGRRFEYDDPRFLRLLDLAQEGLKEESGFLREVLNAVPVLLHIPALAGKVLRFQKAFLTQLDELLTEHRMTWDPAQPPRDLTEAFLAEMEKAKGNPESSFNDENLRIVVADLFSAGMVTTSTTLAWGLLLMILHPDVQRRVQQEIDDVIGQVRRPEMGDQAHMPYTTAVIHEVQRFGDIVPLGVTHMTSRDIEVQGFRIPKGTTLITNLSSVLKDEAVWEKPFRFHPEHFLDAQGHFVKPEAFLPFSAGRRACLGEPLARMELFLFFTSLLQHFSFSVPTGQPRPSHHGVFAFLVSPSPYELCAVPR
Sequence of Stimulator of interferon genes protein (Homo sapiens), Q86WV6 [R71H,G230A,R293Q] (Q86WV6 whole entry R71H/G230A/R293Q): as the sequence (Q86WV6 whole entry G230A/R293Q) above, with R71H counted along it

## CC1(C)C(=O)N(Cc2c(F)cccc2Cl)c2cc(C(=O)NCc3c(F)cc(F)cc3F)ccc21
[1]
  Activity: Active
[2]
  Activity: Active
Cytochrome P450 2D6
  inhibition (INH): Not Active
[3]
  Activity: Active
[4]
  Activity: Active
[5]
  Activity: Active
